{"data": "Experimental data of several laboratories", "cell line": "HeLa", "read-out": "cell growth or viability", "technique": "MTT", "note": "Compare with care: the assays were run in different laboratories."}
{"SMILES": "[NH2][Pt]([NH2])([Cl])[Cl]", "time": "72 h", "measurement": "IC50", "value": "6.8 µM"}
{"SMILES": "C=C(COCc1ccc(OC)cc1)[C@@H]1CC[C@@H](C)C[C@H]1OCc1ccc(OC)cc1", "tested at": "30 µM", "time": "72 h", "measurement": "inhibition", "value": "60.6%"}
{"SMILES": "O=C(C=Cc1ccccc1)Nc1cc(-c2ccnc(N3CCC(O)CC3)c2)ccn1", "time": "72 h", "measurement": "IC50", "value": "0.0741 µM"}
{"SMILES": "C[C@@H]1CC[C@@H]([C@@](C)(O)Cn2cnc3ccccc32)[C@H](OCc2ccccc2)C1", "tested at": "30 µM", "time": "72 h", "measurement": "inhibition", "value": "86.3%"}
{"SMILES": "COC(=O)COc1c(Cc2cc(C(C)(C)CC(C)(C)C)cc(-n3nc4ccccc4n3)c2OCC(=O)OC)cc(C(C)(C)CC(C)(C)C)cc1-n1nc2ccccc2n1", "measurement": "GI50", "value": "8.12 µM"}
{"SMILES": "O=c1c(C=NNC(=S)Nc2ccccc2)coc2ccccc12", "time": "48 h", "measurement": "IC50", "value": "91.9 µM"}
{"SMILES": "COc1ccc(COC[C@@](O)(CNCc2ccc(F)cc2)[C@@H]2CC[C@@H](C)C[C@H]2OCc2ccc(OC)cc2)cc1", "tested at": "30 µM", "time": "72 h", "measurement": "inhibition", "value": "99.1%"}
{"SMILES": "O=C(C=Cc1ccc(F)cc1)Nc1cc(-c2ccnc(N3CCC(O)CC3)c2)ccn1", "tested at": "5 µM", "measurement": "inhibition", "value": "67.2%"}
{"SMILES": "COc1ccc(COC[C@@](O)(CNCc2ccccc2)[C@@H]2CC[C@@H](C)C[C@H]2OCc2ccc(OC)cc2)cc1", "tested at": "30 µM", "time": "72 h", "measurement": "inhibition", "value": "97.4%"}
{"SMILES": "Cc1cccc(/C=C/C(=O)Nc2cc(-c3ccnc(N4CCOCC4)c3)ccn2)c1", "tested at": "5 µM", "measurement": "inhibition", "value": "72%"}
{"SMILES": "O=C(Nc1cccc([N+](=O)[O-])c1)c1ccco1", "measurement": "IC50", "value": "637 µM"}
{"SMILES": "Cc1cc(NC(=O)C=Cc2ccccc2)cc(-c2ccnc(N3CCOCC3)c2)c1", "tested at": "5 µM", "measurement": "inhibition", "value": "16.2%"}
{"SMILES": "O=C(Nc1cccc([N+](=O)[O-])c1)c1cccs1", "measurement": "IC50", "value": "282 µM"}
{"SMILES": "C[C@H](CCC(=O)O)[C@H]1CC[C@H]2[C@@H]3CC[C@@H]4C[C@H](O)CC[C@]4(C)[C@H]3CC[C@]12C", "time": "72 h", "measurement": "IC50", "value": "56 µM"}
{"SMILES": "O=C(CCc1ccccc1)Nc1cc(-c2ccnc(N3CCC(O)CC3)c2)ccn1", "tested at": "5 µM", "measurement": "inhibition", "value": "82.9%"}
{"SMILES": "C=C(COCc1ccc(F)cc1)[C@@H]1CC[C@@H](C)C[C@H]1OCc1ccc(F)cc1", "tested at": "10 µM", "time": "72 h", "measurement": "inhibition", "value": "32.8%"}
{"SMILES": "COc1cccc2c1C(=O)c1c(O)c3c(c(O)c1C2=O)C[C@@](O)(C(=O)CO)C[C@@H]3O[C@H]1C[C@H](N)[C@H](O)[C@H](C)O1", "measurement": "GI50", "value": "4.21 µM"}
{"SMILES": "O=C(C=Cc1ccccc1)Nc1cccc(-c2ccnc(N3CCC(CO)CC3)c2)c1", "tested at": "5 µM", "measurement": "inhibition", "value": "73.1%"}
